According to ChEMBL document CHEMBL1154803, “Tetranortriterpenoids from Chisocheton paniculatus” (J Nat Prod, 2009):

What was measured:
HeLa = assay: Cytotoxicity against human HeLa cells by MTT assay; format: functional, cell-based
Method in brief: (§1)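 MTT assay per a literature method. HeLa (cervical) and SMMC7721 (hepatoma) cells came from the Cell Bank of the Shanghai Institute of Cell Biology. Fluorouracil served as positive control. Three independent replicates were run, and IC50 values were reported.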

SMMC-7721 = assay: Cytotoxicity against human SMMC7721 cells by MTT assay; format: functional, cell-based; method in brief: as §1

C/C=C(\C)C(=O)O[C@@H]1[C@@H]2OC[C@]3(C)[C@H](OC(C)=O)C[C@H](O)[C@@](C)([C@@H]23)[C@H]2C[C@H](O)O[C@H]3C[C@@H](C4=CCOC4=O)C(C)=C3[C@]12C [CHISONIMBOLININ D] was tested, and the IC50 (HeLa) was 32 µM and the IC50 (SMMC-7721) was 50 µM.
With C/C=C(\C)C(=O)O[C@@H]1[C@@H]2OC[C@]3(C)[C@H](OC(C)=O)C[C@H](O)[C@@](C)([C@@H]23)[C@H]2C[C@H](OCC)O[C@H]3C[C@@H](C4=CCOC4=O)C(C)=C3[C@]12C [CHISONIMBOLININ E] the IC50 (HeLa) was greater than 100 µM and the IC50 (SMMC-7721) was greater than 100 µM.
Work on C/C=C(\C)C(=O)O[C@@H]1[C@@H]2OC[C@]3(C)[C@H](OC(C)=O)C[C@H](O)[C@@](C)([C@@H]23)[C@H]2C[C@H](OC)O[C@H]3C[C@@H](C4=CCOC4=O)C(C)=C3[C@]12C [CHISONIMBOLININ B] yielded an IC50 (HeLa) greater than 100 µM and an IC50 (SMMC-7721) of 50 µM.
For C/C=C(\C)C(=O)O[C@@H]1[C@@H]2OC[C@]3(C)[C@H](OC(=O)/C(C)=C/C)C[C@H](O)[C@@](C)([C@@H]23)[C@H]2C[C@H](OC)O[C@H]3C[C@@H](C4=CCOC4=O)C(C)=C3[C@]12C [CHISONIMBOLININ C], the IC50 (HeLa) was 13 µM and the IC50 (SMMC-7721) was 50 µM.
With C/C=C(\C)C(=O)O[C@@H]1[C@@H]2OC[C@]3(C)[C@H](OC(C)=O)C[C@H](OC(C)=O)[C@@](C)([C@@H]23)[C@H]2CCO[C@H]3C[C@@H](C4=CCOC4=O)C(C)=C3[C@]12C [CHISONIMBOLININ G] the IC50 (HeLa) was greater than 100 µM and the IC50 (SMMC-7721) was greater than 100 µM.
In the case of C/C=C(\C)C(=O)O[C@@H]1[C@@H]2OC[C@]3(C)[C@H](OC(C)=O)C[C@H](OC(C)=O)[C@@](C)([C@@H]23)[C@H]2C[C@H](OC)O[C@H]3C[C@@H](C4=CCOC4=O)C(C)=C3[C@]12C [CHISONIMBOLININ A], the IC50 (HeLa) is reported as greater than 100 µM and the IC50 (SMMC-7721) is reported as greater than 100 µM.
In the case of C/C=C(\C)C(=O)O[C@@H]1[C@@H]2OC[C@]3(C)[C@H](OC(C)=O)C[C@H](O)[C@@](C)([C@@H]23)[C@H]2CCO[C@H]3C[C@@H](C4=CCOC4=O)C(C)=C3[C@]12C [CHISONIMBOLININ F], the IC50 (HeLa) is reported as greater than 100 µM and the IC50 (SMMC-7721) is reported as greater than 100 µM.
